Experimental data from different studies.
Each line is one published result; the experiments were not run side by side.
FGFR4: Fibroblast growth factor receptor 4 (FGFR4, Homo sapiens, UniProt P22455)

SMILES | target | read-out | mode | method | concentration | measurement | result
O=C(Nc1cccnn1)N1CCC(=Cc2cccc(Oc3ccc(C(F)(F)F)cn3)c2)CC1 | FGFR4 | cell-free assay | – | competition with immobilised ligand | 1 µM | remaining binding | 100%
O=C1Nc2ccc(Cl)cc2C1=Cc1cc(Cl)c(O)c(Cl)c1 | FGFR4 | cell-free assay | – | – | 0.5 µM | remaining signal | 98%
CCN(CC)CCNC(=O)c1c(C)[nH]c(/C=C2\C(=O)Nc3ccc(F)cc32)c1C | FGFR4 | enzyme activity | inhibitor | – | 10 µM | inhibition | 30%
COc1cc2ncnc(Nc3ccc(Oc4ccccc4)cc3C)c2cc1OC | FGFR4 | enzyme activity | inhibitor | – | 1 µM | inhibition | -3%
COc1cc(Cl)c(C(=O)N[C@@H](CN[C@H]2CC[C@@H](N)CC2)Cc2ccc(C#N)cc2)cc1-c1ccc(CN[C@H](C)c2ccc(C)cc2)o1 | FGFR4 | enzyme activity | inhibitor | – | 1 µM | remaining activity | 96%
CNC(=O)c1cc(Oc2ccc(NC(=O)Nc3ccc(Cl)c(C(F)(F)F)c3)cc2)ccn1 | FGFR4 | enzyme activity | inhibitor | – | 0.3 µM | inhibition | 2%
CC(C)(O)c1cncc(-c2nc3ccc(F)cc3n2C2CC2)c1 | FGFR4 | cell-free assay | – | competition with immobilised ligand | 1 µM | remaining binding | 100%
C=CC(=O)Nc1cc(Nc2nccc(Nc3cc(Cl)c(F)cc3C(C)(C)O)n2)c(OC)cc1N1CC[C@@H](N(C)C)C1 | FGFR4 | enzyme activity | inhibitor | – | 1 µM | inhibition | 2%
CC(C)(C)c1nc(-c2cccc(NS(=O)(=O)c3c(F)cccc3F)c2F)c(-c2ccnc(N)n2)s1 | FGFR4 | enzyme activity | inhibitor | radiometric | 1 µM | remaining activity | 93%
Cc1sc(C(=O)NC2COC2)cc1-n1cc(NC(=O)Nc2c(F)cccc2Cl)cn1 | FGFR4 | enzyme activity | inhibitor | – | 10 µM | remaining activity | 96.8%
COc1cc2nccc(Oc3ccc(NC(=O)c4c5n(n(-c6ccc(F)cc6)c4=O)CCCC5)cc3)c2cc1OC | FGFR4 | enzyme activity | inhibitor | – | 0.1 µM | inhibition | 5%
CN(C)CC#Cc1ccc(OCCCc2sc(N3CCc4cccc(C(=O)Nc5nc6ccccc6s5)c4C3)nc2C(=O)O)c(F)c1 | FGFR4 | cell-free assay | – | competition with immobilised ligand | 1 µM | remaining binding | 100%
CCCS(=O)(=O)Nc1ccc(F)c(C(=O)c2c[nH]c3ncc(-c4ccc(Cl)cc4)cc23)c1F | FGFR4 | enzyme activity | inhibitor | – | 1 µM | inhibition | < 10%
CC(=O)N1CCC(c2ccc(C(=O)NC3=NCCN3)cc2C(F)(F)F)CC1 | FGFR4 | cell-free assay | – | competition with immobilised ligand | 1 µM | remaining binding | 88%
O=C1NC(=O)c2cc(Nc3ccc(F)cc3)c(Nc3ccc(F)cc3)cc21 | FGFR4 | cell-free assay | – | – | 0.5 µM | remaining signal | 95.5%
CC/C(=N\NC(=O)NCc1cccc(O)c1)c1ccc(O)c(C)c1O | Fibroblast growth factor receptor 4 (FGFR4, Homo sapiens, UniProt P22455, V550L) | enzyme activity | inhibitor | – | 0.1 µM | inhibition | 3.5%
COc1cc(-c2cn(C3CCc4c(F)cccc4N(CC(F)(F)F)C3=O)nn2)ccc1-n1cnc(C)c1 (centres unmarked) | FGFR4 | cell-free assay | – | competition with immobilised ligand | 1 µM | remaining binding | 100%
O=C(Nc1cnn(-c2csc(C(=O)NC3COC3)c2)c1)Nc1c(F)cccc1Cl | FGFR4 | enzyme activity | inhibitor | – | 5 µM | remaining activity | 99.6%
Nc1ncnc2occ(-c3ccc(NC(=O)Nc4cc(C(F)(F)F)ccc4F)cc3)c12 | FGFR4 | cell-free assay | – | – | 20 µM | remaining signal | 0.1%
Cn1nc(C(=O)NCc2ccc(C(=O)O)cc2)cc1-c1ccc2[nH]ccc2c1 | FGFR4 | cell-free assay | – | competition with immobilised ligand | 0.1 µM | remaining binding | 100%
CCCOc1ccc(OC)c(F)c1C(=O)c1ccc(C(=O)N[C@@H]2CNC[C@H]2NC(=O)c2ccc3[nH]ncc3c2)cc1 | FGFR4 | enzyme activity | inhibitor | – | 10 µM | remaining activity | 75%
C[C@@]1(Cc2ccc(C#N)cc2)C(=O)N(c2cc(Cl)cc(Cl)c2)c2ncc(C(=O)NC3(c4nc(C5CCC5)no4)CC3)n21 | FGFR4 | cell-free assay | – | competition with immobilised ligand | 1 µM | remaining binding | 96%
Cc1ccc(NC(=O)c2ccc(C)c(C(F)(F)F)c2)cc1C#Cc1nn(C2CCC(O)CC2)c2ncnc(N)c12 (centres unmarked) | FGFR4 | cell-free assay | – | – | 10 µM | remaining signal | 33%
